Laboratory results taken from ChEMBL document CHEMBL1127731, “Structure-activity study of neuropeptide FF: contribution of N-terminal regions to affinity and activity” (J Med Chem, 1994).
pKi: −log10 of the molar value. Where a SMILES comes first, the peptide text is derived from it. [ ]: non-standard residue; d: D form. NMeF = CN[C@@H](Cc1ccccc1)C(=O)O

Assays:
[1] = target: Neuropeptide FF receptor 2 (Rattus norvegicus, UniProt Q9EQD2); assay: Binding affinity for NPPF receptor in rat spinal cord membranes using the radioligand [125I]-[Tyr1]NPFF; type: cell membranes, Membrane
Summary of the method: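 Displacement of [125I][Tyr1]NPFF (0.1 nM final) from rat spinal cord membranes, 30 min at 25 °C, in 50 mM Tris-HCl pH 7.4 with 120 mM NaCl, 0.5% BSA, 0.1 mM bestatin, 1 mM EDTA, 0.5 mM diisopropylfluorophosphate. Unlabeled peptides 5×10^-11–10^-6 M; nonspecific binding with 10^-6 M [Tyr1]NPFF. Stopped by ice-cold buffer and centrifugation; pellet gamma-counted. Ki via Cheng-Prusoff from IC50; three determinations.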

[2] = species on record: Mus musculus; assay: Minimum effective dose able to significantly reverse morphine analgesia in male CDF1 mice by tail-flick test; type: functional
Summary of the method: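 Analog (0, 1, 2.2, 8.8 or 22 nmol) coinjected icv with 5.5 nmol morphine in 150 mM NaCl, 10 mice per group. Radiant-heat tail-flick read 15 min later, baseline 2-3 s, 6 s cutoff defined as 100% analgesia. Percent antinociception = (Tt−Tc)/(6−Tc)×100.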

Sequence of Neuropeptide FF receptor 2 (Q9EQD2 whole entry): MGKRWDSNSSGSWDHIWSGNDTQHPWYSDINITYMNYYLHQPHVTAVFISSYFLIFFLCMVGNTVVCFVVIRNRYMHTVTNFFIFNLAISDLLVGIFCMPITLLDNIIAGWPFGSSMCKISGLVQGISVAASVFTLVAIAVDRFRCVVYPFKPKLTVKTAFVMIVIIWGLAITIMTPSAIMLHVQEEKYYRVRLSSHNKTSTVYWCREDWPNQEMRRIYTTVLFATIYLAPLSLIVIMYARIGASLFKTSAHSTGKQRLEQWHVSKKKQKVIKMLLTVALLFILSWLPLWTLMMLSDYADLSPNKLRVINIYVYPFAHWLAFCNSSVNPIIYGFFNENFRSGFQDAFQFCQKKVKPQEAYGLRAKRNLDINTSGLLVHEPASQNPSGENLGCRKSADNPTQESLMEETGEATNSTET

Compound | pKi [1] | MED [2] [nmol]
CC(C)C[C@H](N)C(=O)N[C@@H](Cc1ccccc1)C(=O)N[C@@H](CCC(N)=O)C(=O)N1CCC[C@@H]1C(=O)N[C@@H](CCC(N)=O)C(=O)N[C@@H](CCCNC(=N)N)C(=O)N[C@@H](Cc1ccccc1)C(N)=O | 7.48 | –
NC(=O)CC[C@H](NC(=O)[C@@H]1CCCN1C(=O)[C@@H](N)CCC(N)=O)C(=O)N[C@@H](CCCN=C(N)N)C(=O)N[C@@H](Cc1ccccc1)C(N)=O | 7.68 | > 22
NC(=O)CC[C@H](NC(=O)[C@H]1CCCN1C(=O)[C@@H](N)CCC(N)=O)C(=O)N[C@@H](CCCN=C(N)N)C(=O)N[C@@H](Cc1ccccc1)C(N)=O | 7.19 | –
CC(C)C[C@H](NC(=O)[C@@H](N)Cc1ccc(O)cc1)C(=O)N[C@@H](Cc1ccccc1)C(=O)N[C@@H](CCC(N)=O)C(=O)N1CCC[C@@H]1C(=O)N[C@@H](CCC(N)=O)C(=O)N[C@@H](CCCN=C(N)N)C(=O)N[C@@H](Cc1ccccc1)C(N)=O | 7.52 | –
CC(C)C[C@H](NC(=O)[C@@H](N)Cc1ccc(O)cc1)C(=O)N[C@@H](Cc1ccccc1)C(=O)N[C@@H](CCC(N)=O)C(=O)N1CCC[C@H]1C(=O)N[C@@H](CCC(N)=O)C(=O)N[C@@H](CCCN=C(N)N)C(=O)N[C@@H](Cc1ccccc1)C(N)=O | 9.70 | 8.8
NC(=O)CC[C@H](NC(=O)[C@H]1CCCN1)C(=O)N[C@@H](CCCN=C(N)N)C(=O)N[C@@H](Cc1ccccc1)C(N)=O | 7.03 | –
NC(=O)CC[C@H](NC(=O)[C@H]1CCCN1C(=O)[C@H](CCC(N)=O)NC(=O)[C@@H](N)Cc1ccccc1)C(=O)N[C@@H](CCCN=C(N)N)C(=O)N[C@@H](Cc1ccccc1)C(N)=O | 7.35 | –
NC(=O)CC[C@H](NC(=O)[C@@H]1CCCN1C(=O)[C@H](CCC(N)=O)NC(=O)[C@@H](N)Cc1ccccc1)C(=O)N[C@@H](CCCN=C(N)N)C(=O)N[C@@H](Cc1ccccc1)C(N)=O | 9.37 | 22
CC(C)C[C@@H](NC(=O)[C@H](N)Cc1ccc(O)cc1)C(=O)N[C@H](Cc1ccccc1)C(=O)N[C@@H](CCC(N)=O)C(=O)N1CCC[C@H]1C(=O)N[C@@H](CCC(N)=O)C(=O)N[C@@H](CCCNC(=N)N)C(=O)N[C@@H](Cc1ccccc1)C(N)=O | 9.00 | –
CC(C)C[C@@H](NC(=O)[C@H](N)Cc1ccc(O)cc1)C(=O)N[C@@H](Cc1ccccc1)C(=O)N[C@@H](CCC(N)=O)C(=O)N1CCC[C@H]1C(=O)N[C@@H](CCC(N)=O)C(=O)N[C@@H](CCCN=C(N)N)C(=O)N[C@@H](Cc1ccccc1)C(N)=O | 9.30 | –
CC(C)C[C@H](N)C(=O)N[C@@H](Cc1ccccc1)C(=O)N[C@@H](CCC(N)=O)C(=O)N1CCC[C@H]1C(=O)N[C@@H](CCC(N)=O)C(=O)N[C@@H](CCCN=C(N)N)C(=O)N[C@@H](Cc1ccccc1)C(N)=O | 9.70 | –
CC(C)C[C@H](NC(=O)[C@@H](N)Cc1ccccc1)C(=O)N[C@@H](Cc1ccccc1)C(=O)N[C@@H](CCC(N)=O)C(=O)N1CCC[C@H]1C(=O)N[C@@H](CCC(N)=O)C(=O)N[C@@H](CCCN=C(N)N)C(=O)N[C@@H](Cc1ccccc1)C(N)=O | – | 22
N=C(N)NCCC[C@H](NC(=O)[C@@H](N)CCC(N)=O)C(=O)N[C@@H](Cc1ccccc1)C(N)=O (H-Gln-Arg-Phe-NH2) | 6.52 | –
CC(C)C[C@H](NC(=O)[C@H](N)Cc1ccc(O)cc1)C(=O)N(C)[C@@H](Cc1ccccc1)C(=O)N[C@@H](CCC(N)=O)C(=O)N1CCC[C@H]1C(=O)N[C@@H](CCC(N)=O)C(=O)N[C@@H](CCCN=C(N)N)C(=O)N[C@@H](Cc1ccccc1)C(N)=O (H-[dY]L[NMeF]QPQRF-NH2) | 9.80 | 8.8
CC(C)C[C@@H](NC(=O)[C@H](N)Cc1ccc(O)cc1)C(=O)N(C)[C@@H](Cc1ccccc1)C(=O)N[C@@H](CCC(N)=O)C(=O)N1CCC[C@H]1C(=O)N[C@@H](CCC(N)=O)C(=O)N[C@@H](CCCNC(=N)N)C(=O)N[C@@H](Cc1ccccc1)C(N)=O (H-[dY][dL][NMeF]QPQRF-NH2) | 9.72 | –
H-FLFGPQRF-NH2 | 8.00 | –
H-FLFQGQRF-NH2 | 8.92 | 8.8
H-FLFQPGRF-NH2 | 9.22 | –
H-FLYQPQRF-NH2 | 9.66 | –
